Structures are written as SMILES.

The values below come from ChEMBL document CHEMBL3232847, “Discovery of 6-phenylpyrimido[4,5-b][1,4]oxazines as potent and selective acyl CoA:diacylglycerol acyltransferase 1 (DGAT1) inhibitors with in vivo efficacy in rodents” (J Med Chem, 2014).

Data set [1] is described as follows: Clearance in Sprague-Dawley rat at 1 mg/kg, iv. Type of data set: ADME, organism-based. Set-up: dose 1 mg/kg, route intravenous. Conditions: in vivo; call rule not given here.
Data set [2] concerns the target T1, Diacylglycerol O-acyltransferase 1 (Homo sapiens, UniProt O75907).
T1 sequence (O75907 whole entry): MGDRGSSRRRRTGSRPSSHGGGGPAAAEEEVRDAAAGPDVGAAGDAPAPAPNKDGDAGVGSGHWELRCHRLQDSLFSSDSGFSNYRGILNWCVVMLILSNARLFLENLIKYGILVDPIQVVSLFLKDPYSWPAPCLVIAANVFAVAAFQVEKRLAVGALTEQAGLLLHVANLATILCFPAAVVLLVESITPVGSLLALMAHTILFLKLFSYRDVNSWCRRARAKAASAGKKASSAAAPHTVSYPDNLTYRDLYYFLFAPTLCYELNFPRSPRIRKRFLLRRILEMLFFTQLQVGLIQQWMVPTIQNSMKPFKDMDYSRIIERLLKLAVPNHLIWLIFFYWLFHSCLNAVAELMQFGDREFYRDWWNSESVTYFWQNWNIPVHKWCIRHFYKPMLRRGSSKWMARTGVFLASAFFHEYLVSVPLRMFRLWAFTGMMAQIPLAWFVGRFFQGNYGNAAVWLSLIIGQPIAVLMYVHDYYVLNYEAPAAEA
Briefly: Inhibition of human liver flag-tagged DGAT1 expressed in baculovirus infected insect cells after 2 hrs by SPA.

Data set [3] relates to Rattus norvegicus. Description: Toxicity in Sprague-Dawley rat assessed as sebaceous gland atrophy at 100 to 500 mg/kg, po by 28-day multiple-dose toxicity study. The note with it: in vivo. In kind it is organism-based. Set-up: dose 100-500 mg/kg, route oral. A digest of the protocol: (§1)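 Sprague−Dawley rats were dosed po at 100 and 500 mg kg−1 day−1 for 28 days. Clinical pathology was assessed for treatment-related changes, including sebaceous gland atrophy.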

The target of data set [4] is Cytochrome P450 2D6 (Homo sapiens, UniProt P10635). Description: Inhibition of CYP2D6 (unknown origin) at 10 uM. In kind it is ADME.
Data set [5] has as its target Cytochrome P450 2C9 (Homo sapiens, UniProt P11712). Description: Inhibition of CYP2C9 (unknown origin) at 10 uM. Type of data set: ADME.
The subject of data set [6] is Cynomolgus monkey. Briefly: Toxicity in cynomolgus monkey assessed as QTc interval prolongation at 1 mg/kg/day, po by 28-day multiple-dose toxicity study relative to control. Type of data set: organism-based, Macaca fascicularis. Also noted: route oral. Conditions: in vivo. A digest of the protocol: (§2)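 Cynomolgus monkeys were dosed po at 1, 10 and 100 mg kg−1 day−1 for 28 days. Plasma ALT and AST were measured and QTc intervals were recorded, with eight monkeys in the 100 mg/kg group.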

The target in data set [7] is Cytochrome P450 3A4 (Homo sapiens, UniProt P08684). Description: Inhibition of CYP3A4 (unknown origin) at 10 uM. Type of data set: ADME.
Data set [8] relates to Salmonella typhimurium. Briefly: Genotoxicity in Salmonella typhimurium. Type of data set: toxicity, organism-based. The note with it: salmonella enterica subsp. enterica serovar typhimurium.
For data set [9], the target named is T2, Cytochrome P450 1A2 (Homo sapiens, UniProt P05177).
T2 sequence (P05177 whole entry): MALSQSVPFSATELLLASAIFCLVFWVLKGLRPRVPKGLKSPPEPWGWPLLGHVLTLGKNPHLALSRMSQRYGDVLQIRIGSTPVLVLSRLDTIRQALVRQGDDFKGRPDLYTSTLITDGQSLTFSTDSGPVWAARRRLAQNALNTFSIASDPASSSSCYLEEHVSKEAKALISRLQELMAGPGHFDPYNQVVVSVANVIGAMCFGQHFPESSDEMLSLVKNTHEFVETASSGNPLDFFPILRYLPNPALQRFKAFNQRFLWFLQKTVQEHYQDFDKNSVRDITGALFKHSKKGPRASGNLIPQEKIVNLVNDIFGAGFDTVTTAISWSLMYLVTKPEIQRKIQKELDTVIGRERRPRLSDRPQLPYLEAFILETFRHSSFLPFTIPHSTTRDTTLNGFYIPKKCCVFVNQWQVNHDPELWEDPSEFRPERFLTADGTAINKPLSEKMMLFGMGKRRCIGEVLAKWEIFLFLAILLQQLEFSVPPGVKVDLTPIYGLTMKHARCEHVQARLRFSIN
Briefly: Inhibition of CYP1A2 (unknown origin) at 10 uM. In kind it is ADME.

Data set [10] relates to Rattus norvegicus. Description: Toxicity in Sprague-Dawley rat assessed as clinical pathology parameters at 100 to 500 mg/kg, po by 28-day multiple-dose toxicity study. Conditions: in vivo. Set-up: dose 100-500 mg/kg, route oral. In kind it is organism-based. A digest of the protocol: as §1
Data set [11] has as its system CHL (Chinese hamster lung cells). Description: Toxicity in CHL cells assessed as chromosomal aberration.
Data set [12] has as its system Cynomolgus monkey. Description: Toxicity in cynomolgus monkey assessed as QTc interval prolongation at 10 mg/kg/day, po by 28-day multiple-dose toxicity study relative to control. In kind it is organism-based, Macaca fascicularis. Conditions: in vivo. Also noted: route oral. A digest of the protocol: as §2
For data set [13], the system named is Rattus norvegicus. Description: Toxicity in Sprague-Dawley rat assessed as elevation of plasma ALT level at 50 mg/kg, iv administered as single dose. Type of data set: organism-based. Conditions: in vivo. Set-up: dose 50 mg/kg, route intravenous.
For data set [14], the system named is Rattus norvegicus. Briefly: Toxicity in Sprague-Dawley rat assessed as elevation of plasma AST level at 50 mg/kg, iv administered as single dose. Type of data set: organism-based. Set-up: dose 50 mg/kg, route intravenous. Conditions: in vivo.

Chain of Cytochrome P450 3A4 (P08684 whole entry): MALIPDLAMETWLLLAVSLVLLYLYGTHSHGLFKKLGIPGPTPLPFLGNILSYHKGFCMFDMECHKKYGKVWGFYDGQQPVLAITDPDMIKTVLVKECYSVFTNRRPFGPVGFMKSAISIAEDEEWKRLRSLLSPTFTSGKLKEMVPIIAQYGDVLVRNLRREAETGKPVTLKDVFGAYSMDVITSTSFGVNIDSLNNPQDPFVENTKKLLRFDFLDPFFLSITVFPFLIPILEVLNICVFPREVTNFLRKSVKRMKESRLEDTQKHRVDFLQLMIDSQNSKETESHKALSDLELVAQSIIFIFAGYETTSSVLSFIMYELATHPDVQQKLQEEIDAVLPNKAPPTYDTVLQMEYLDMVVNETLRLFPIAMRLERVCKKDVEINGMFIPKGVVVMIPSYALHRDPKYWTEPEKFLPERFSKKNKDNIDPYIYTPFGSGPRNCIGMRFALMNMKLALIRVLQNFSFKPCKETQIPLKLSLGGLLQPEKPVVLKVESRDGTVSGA
Chain of Cytochrome P450 2D6 (P10635 whole entry): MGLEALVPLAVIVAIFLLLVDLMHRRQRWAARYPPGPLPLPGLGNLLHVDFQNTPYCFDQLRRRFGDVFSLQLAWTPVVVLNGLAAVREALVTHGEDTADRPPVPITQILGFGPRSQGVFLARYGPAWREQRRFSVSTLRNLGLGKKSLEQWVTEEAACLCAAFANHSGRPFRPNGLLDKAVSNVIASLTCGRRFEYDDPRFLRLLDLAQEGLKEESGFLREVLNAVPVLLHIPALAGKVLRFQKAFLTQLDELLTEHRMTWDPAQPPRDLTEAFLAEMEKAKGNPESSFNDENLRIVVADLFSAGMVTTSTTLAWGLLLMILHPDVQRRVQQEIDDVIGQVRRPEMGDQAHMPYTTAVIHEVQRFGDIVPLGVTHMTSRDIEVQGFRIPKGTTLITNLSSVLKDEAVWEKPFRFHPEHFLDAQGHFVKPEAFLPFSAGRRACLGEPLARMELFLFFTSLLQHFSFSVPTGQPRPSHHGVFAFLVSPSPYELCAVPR
Chain of Cytochrome P450 2C9 (P11712 whole entry): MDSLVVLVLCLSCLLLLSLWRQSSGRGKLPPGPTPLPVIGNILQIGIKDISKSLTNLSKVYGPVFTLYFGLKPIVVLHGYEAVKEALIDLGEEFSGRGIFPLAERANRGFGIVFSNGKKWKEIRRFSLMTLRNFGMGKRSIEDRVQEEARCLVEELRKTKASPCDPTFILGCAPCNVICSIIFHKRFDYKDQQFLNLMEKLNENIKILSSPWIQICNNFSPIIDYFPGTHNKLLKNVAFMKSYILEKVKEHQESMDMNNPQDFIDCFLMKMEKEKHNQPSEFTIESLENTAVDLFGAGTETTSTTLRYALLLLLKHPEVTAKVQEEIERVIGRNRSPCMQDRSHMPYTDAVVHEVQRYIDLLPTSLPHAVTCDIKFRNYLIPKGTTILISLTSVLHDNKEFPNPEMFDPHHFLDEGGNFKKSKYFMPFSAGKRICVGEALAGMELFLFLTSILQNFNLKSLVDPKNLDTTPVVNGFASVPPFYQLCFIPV

For the compound `CC1(C)Oc2nc(C(F)(F)F)nc(N)c2N=C1c1ccc([C@H]2CC[C@H](CC(=O)O)CC2)cc1`, the clearance in [1] is 1.33 mL/min/kg.

Consider `CNc1ncnc2c1N=C(c1ccc(Br)cc1)CO2`, for which, in data set [2], the half-inhibitory concentration (IC50) is greater than 10 µM.

In the case of `Nc1nc(O)nc2c1N=C(c1ccc(Br)cc1)CO2`, in [2], the IC50 was greater than 10 µM.

For `Nc1cccc2c1N=C(c1ccc(Br)cc1)CO2`, the IC50 in [2] was greater than 10 µM.

Take `CN(C)c1nc(N)c2c(n1)OCC(c1ccc(Br)cc1)=N2`: in data set [2], the 50% inhibitory concentration (IC50) is greater than 10 µM.

Turning to `Cc1nc(N)c2c(n1)OC(C)(C)C(c1ccc([C@H]3CC[C@H](CC(=O)O)CC3)cc1)=N2`, the Activity result in data set [3] was “Toxic”; in data set [6] it was “Non-toxic”; in data set [8], “Non-toxic”; in data set [10], “Non-toxic”; in data set [11], “Toxic”; in data set [12] it was “Non-toxic”. In addition, the clearance in data set [1] is 3.5 mL/min/kg. Further, the “inhibition (INH)” value in [4], in [5], in data set [7] and in [9] was “Not Active” in each case.

For `CC1(C)Oc2ncnc(N)c2C=C1c1ccc2c(c1)CC[C@]21CC[C@@H](CC(=O)O)CC1`, in data set [1], the clearance was 21.7 mL/min/kg.

For the compound `CC1(C)Oc2nc(O)nc(N)c2N=C1c1ccc([C@H]2CC[C@H](CC(=O)O)CC2)cc1`, the Activity entry in data set [13] and in [14] was “Toxic” each time.

`Nc1nc(N)c2c(n1)OCC(c1ccc(Br)cc1)=N2` returned a 50% inhibitory concentration (IC50) in [2] greater than 10 µM.

Take `CC1(C)Oc2ncnc(N)c2C=C1c1ccc([C@H]2CC[C@H](CC(=O)O)CC2)cc1`: in [1], the clearance was 23.3 mL/min/kg.

In data set [2], `CN(C)c1ncnc2c1N=C(c1ccc(Br)cc1)CO2` gave an IC50 greater than 10 µM.

By clearance is commonly meant a measure of how efficiently the substance is removed, as volume per time. Broadly, the IC50 is the point on the concentration scale where inhibition reaches its midpoint.
